From ChEMBL document CHEMBL1123442 (J Med Chem, 1986) come the findings set out here.

Experiment [1] deals with P388. Nature of the experiment: In vivo for antitumor activity against P388 leukemia. It is filed as functional, Mus musculus. In a few lines: (§1)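 Mice given 10^6 P388 leukemia cells intraperitoneally, then drug intraperitoneally in 0.1 mL 30% v/v ethanol-water on days 1, 5 and 9. D50 (mg/kg per day giving 50% ILS) read from dose-response graph. ILS at optimal dose versus untreated controls. Long-term survival counted at 30 days.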

Experiment [2] concerns P388. Nature of the experiment: In vivo for antitumor activity against P388 leukemia. It is filed as functional, Mus musculus. In a few lines:
as §1

The test system of experiment [3] is L1210. The experiment can be described thus: In vitro for cytotoxicity against murine leukemia cells (L1210). Conditions: Mus musculus. The format is functional, cell-based.
Experiment [4] concerns Lewis lung carcinoma cell line. The experiment can be described thus: In vivo for antitumor activity against Lewis lung carcinoma. It is filed as functional, Mus musculus. In outline:
(§2)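 Mice inoculated intravenously with 10^6 Lewis lung carcinoma cells, then drug intraperitoneally in 0.1 mL 30% v/v ethanol-water on days 5, 9 and 13. D50 (mg/kg per day for 50% ILS) taken from dose-response graph. ILS at optimal dose versus untreated tumor-bearing controls. Survivors counted at 40 days.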

The subject of experiment [5] is Lewis lung carcinoma cell line. The experiment can be described thus: Evaluated in vivo for antitumor activity against Lewis lung carcinoma. The format is functional, Mus musculus. In a few lines:
as §2

Experiment [6] has as its system HCT-8. The experiment can be described thus: In vitro for cytotoxicity against human colon tumor cells (HCT-8) in culture. The format is functional, cell-based.
For experiment [7], the system named is poly[d(A-T)]. Nature of the experiment: Binding constant relative to amsacrine (Δlog K) for DNA binding by ethidium bromide displacement. Conditions: Bos taurus.

The structures appear in SMILES notation.

By IC50 is commonly meant the concentration that inhibits the measured activity by half. Read a high IC50 as weaker potency in that assay. `CNc1cc(NS(C)(=O)=O)ccc1Nc1c2ccccc2nc2c(C)c(C)ccc12`: the OD in experiment [1] was determined as 13.3 mg/kg; in experiment [4], 20 mg/kg. Also, the values for the D50 in experiment [2] and in experiment [5] were 7 mg/kg and 10 mg/kg, respectively. Also, the ILSmax in experiment [2] stood at 148%; in experiment [4] it was 155%. Also, the values for the IC50 in experiment [3] and in experiment [6] were 43 nM and 76 nM, respectively.

Regarding `CNc1cc(NS(C)(=O)=O)ccc1Nc1c2cccc(OC)c2nc2c(OC)cccc12`, the OD in experiment [1] was found to be 150 mg/kg; in experiment [4], 65 mg/kg. Also, the D50 was determined as 25 mg/kg in experiment [2] and 30 mg/kg in experiment [5]. Also, the ILSmax in experiment [2] is listed as 14%; in experiment [4], 116%. In addition, the IC50 in experiment [3] came out at 130 nM; in experiment [6], 160 nM.

Turning to `CNc1cc(NS(C)(=O)=O)ccc1Nc1c2ccccc2nc2cc(OC)ccc12`, the OD in experiment [1] stood at 8.9 mg/kg; in experiment [4] it was 20 mg/kg. Besides, the D50 worked out at 4.5 mg/kg in experiment [2] and 15 mg/kg in experiment [5]. Further, the ILSmax worked out at 132% in experiment [2] and 75% in experiment [4]. The results for the IC50 in experiment [3] and in experiment [6] were 35 nM and 180 nM, respectively.

Regarding `COc1cc(NS(C)(=O)=O)ccc1Nc1c2ccccc2nc2cc(I)ccc12`, the Δlog K in experiment [7] came to 0.78.

With `CNC(=O)c1cccc2c(Nc3ccc(NS(C)(=O)=O)cc3NC)c3ccccc3nc12`, the OD in experiment [1] was determined as 65 mg/kg; in experiment [4], 45 mg/kg. In addition, the D50 in experiment [2] turned out to be 30 mg/kg; in experiment [5], 6.8 mg/kg. Further, the ILSmax in experiment [2] is on record as 82%; in experiment [4] it was 91%. The half-maximal inhibitory concentration (IC50) amounted to 56 nM in experiment [3] and 1800 nM in experiment [6].

For the compound `CNc1cc(NS(C)(=O)=O)ccc1Nc1c2ccc(OC)cc2nc2c(C)cccc12`, the OD was found to be 1.8 mg/kg in experiment [1] and 4 mg/kg in experiment [4]. Further, the values for the D50 in experiment [2] and in experiment [5] were 0.3 mg/kg and 4 mg/kg, respectively. Also, the ILSmax came to 166% in experiment [2] and 50% in experiment [4]. Besides, the IC50 turned out to be 16 nM in experiment [3] and 29 nM in experiment [6].

For the compound `CNC(=O)c1cccc2c(Nc3ccc(NS(C)(=O)=O)cc3OC)c3cccc(C)c3nc12` [ASULACRINE], the values for the OD in experiment [1] and in experiment [4] were 20 mg/kg and 30 mg/kg, respectively.

Regarding `CNc1cc(NS(C)(=O)=O)ccc1Nc1c2ccccc2nc2ccccc12`, the OD in experiment [1] worked out at 13.3 mg/kg; in experiment [4], 30 mg/kg.

On to `COc1ccc2c(Nc3ccc(NS(C)(=O)=O)cc3OC)c3ccccc3nc2c1`, for which, in experiment [7], the Δlog K was determined as 0.26.

As to `CNc1cc(NS(C)(=O)=O)ccc1Nc1c2ccccc2nc2c(C)cccc12`, the OD in experiment [1] is 13.3 mg/kg; in experiment [4], 20 mg/kg. Moreover, the results for the D50 in experiment [2] and in experiment [5] were 3 mg/kg and 8.9 mg/kg, respectively. Moreover, the results for the ILSmax in experiment [2] and in experiment [4] were 157% and 139%, respectively. Further, the IC50 was 53 nM in experiment [3] and 79 nM in experiment [6].

Turning to `CNc1cc(NS(C)(=O)=O)ccc1Nc1c2ccccc2nc2cc(F)ccc12`, the OD in experiment [1] and in experiment [4] was 45 mg/kg in each case. Also, the values for the D50 in experiment [2] and in experiment [5] were 15 mg/kg and 20 mg/kg, respectively. The ILSmax is 157% in experiment [2] and 79% in experiment [4]. The figures for the IC50 in experiment [3] and in experiment [6] were 94 nM and 460 nM, respectively.

Compound `COc1cc(NS(C)(=O)=O)ccc1Nc1c2ccccc2nc2cc(Br)ccc12` displayed a Δlog K in experiment [7] of 0.72.

The compound `COc1cc(NS(C)(=O)=O)ccc1Nc1c2ccccc2nc2cc(F)ccc12` yielded a Δlog K in experiment [7] of -0.03.

In the case of `CNc1cc(NS(C)(=O)=O)ccc1Nc1c2ccc(Br)cc2nc2c(OC)cccc12`, the OD in experiment [1] and in experiment [4] was 65 mg/kg in each case. Also, the D50 turned out to be 9 mg/kg in experiment [2] and 40 mg/kg in experiment [5]. In addition, the ILSmax was 174% in experiment [2] and 111% in experiment [4]. Besides, the values for the IC50 in experiment [3] and in experiment [6] were 41 nM and 150 nM, respectively.

Take `CNc1cc(NS(C)(=O)=O)ccc1Nc1c2ccccc2nc2cc(Cl)ccc12`: the values for the OD in experiment [1] and in experiment [4] were 30 mg/kg and 20 mg/kg, respectively. The D50 in experiment [2] is 10 mg/kg; in experiment [5] it was 15 mg/kg. Moreover, the ILSmax in experiment [2] is listed as 149%; in experiment [4], 98%. Besides, the 50% inhibitory concentration (IC50) in experiment [3] is 24 nM; in experiment [6] it was 170 nM.

For the compound `CNc1cc(NS(C)(=O)=O)ccc1Nc1c2ccc(F)cc2nc2c(OC)cccc12`, the OD in experiment [1] and in experiment [4] was 65 mg/kg throughout. In addition, the D50 worked out at 20 mg/kg in experiment [2] and 45 mg/kg in experiment [5]. In addition, the ILSmax in experiment [2] amounted to 100%; in experiment [4], 85%. Further, the IC50 turned out to be 200 nM in experiment [3] and 370 nM in experiment [6].

On to `COc1ccc2[nH]c3ccccc3c(=Nc3ccc(NS(C)(=O)=O)cc3OC)c2c1`, for which the Δlog K in experiment [7] was -0.08.

In the case of `CNc1cc(NS(C)(=O)=O)ccc1Nc1c2ccccc2nc2c(F)cccc12`, the OD in experiment [1] was 45 mg/kg; in experiment [4] it was 65 mg/kg. The D50 in experiment [2] stood at 20 mg/kg; in experiment [5], 60 mg/kg. The values for the ILSmax in experiment [2] and in experiment [4] were 152% and 55%, respectively. In addition, the half-maximal inhibitory concentration (IC50) in experiment [3] came out at 400 nM; in experiment [6], 690 nM.

On to `CNc1cc(NS(C)(=O)=O)ccc1Nc1c2ccc(Cl)cc2nc2c(C)cccc12`, for which the OD is 13.3 mg/kg in experiment [1] and 30 mg/kg in experiment [4]. In addition, the D50 in experiment [2] was found to be 5 mg/kg; in experiment [5] it was 8 mg/kg. The ILSmax in experiment [2] turned out to be 128%; in experiment [4] it was 126%. For the same compound, the half-inhibitory concentration (IC50) came out at 15 nM in experiment [3] and 73 nM in experiment [6].

For `COc1cc(NS(C)(=O)=O)ccc1Nc1c2ccccc2nc2cc(C)ccc12`, the Δlog K in experiment [7] is 0.38.

Consider `CNc1cc(NS(C)(=O)=O)ccc1Nc1c2ccccc2nc2c(Cl)cccc12`, for which the OD in experiment [1] and in experiment [4] was 100 mg/kg each time. Besides, the D50 in experiment [2] was 65 mg/kg; in experiment [5] it was 80 mg/kg. In addition, the values for the ILSmax in experiment [2] and in experiment [4] were 64% and 59%, respectively. Besides, the results for the half-inhibitory concentration (IC50) in experiment [3] and in experiment [6] were 690 nM and 740 nM, respectively.

`CNC(=O)c1ccc2c(Nc3ccc(NS(C)(=O)=O)cc3NC)c3ccccc3nc2c1` returned an OD in experiment [1] of 65 mg/kg. The compound also came in with a D50 in experiment [2] of 30 mg/kg. Besides, the ILSmax in experiment [2] came out at 62%. Also, the half-maximal inhibitory concentration (IC50) in experiment [3] was over 1600 nM; in experiment [6] it was over 104 nM.

`CNC(=O)c1cccc2c(Nc3ccc(NS(C)(=O)=O)cc3NC)c3cccc(C)c3nc12`: the results for the OD in experiment [1] and in experiment [4] were 13.3 mg/kg and 30 mg/kg, respectively. In addition, the D50 in experiment [2] worked out at 6 mg/kg; in experiment [5], 25 mg/kg. Besides, the ILSmax is 94% in experiment [2] and 62% in experiment [4]. The IC50 in experiment [3] is 82 nM; in experiment [6], 353 nM.

With `CNc1cc(NS(C)(=O)=O)ccc1Nc1c2ccc(C)cc2nc2c(C)cccc12`, the OD in experiment [1] and in experiment [4] was 5.9 mg/kg each time. Also, the D50 is 2 mg/kg in experiment [2] and 4.2 mg/kg in experiment [5]. Besides, the ILSmax in experiment [2] is on record as 92%; in experiment [4], 93%. For the same compound, the half-maximal inhibitory concentration (IC50) in experiment [3] is 19 nM; in experiment [6], 24 nM.

In the case of `CNC(=O)c1cccc2c(Nc3ccc(NS(C)(=O)=O)cc3OC)c3ccccc3nc12`, in experiment [7], the Δlog K is -0.03.

In turn, `COc1cc(NS(C)(=O)=O)ccc1Nc1c2ccccc2nc2ccc(C)cc12` registered a Δlog K in experiment [7] of -0.22.

Compound `COc1cc(NS(C)(=O)=O)ccc1Nc1c2ccccc2nc2c(C)cccc12` registered a Δlog K in experiment [7] of 0.46.

Take `COc1cc(NS(C)(=O)=O)ccc1Nc1c2ccccc2nc2c(Cl)cccc12`: the Δlog K in experiment [7] turned out to be 0.19.

Regarding `CNc1cc(NS(C)(=O)=O)ccc1Nc1c2cccc(C)c2nc2c(C)cccc12`, the OD in experiment [1] came to 45 mg/kg; in experiment [4] it was 65 mg/kg. Moreover, the D50 in experiment [2] is 6 mg/kg; in experiment [5], 25 mg/kg. The ILSmax is given as 202% in experiment [2] and 125% in experiment [4]. Further, the IC50 in experiment [3] is 91 nM; in experiment [6], 190 nM.

`CNc1cc(NS(C)(=O)=O)ccc1Nc1c2ccc(F)cc2nc2c(C)cccc12`: the OD in experiment [1] and in experiment [4] was 45 mg/kg each time. The D50 in experiment [2] came out at 6 mg/kg; in experiment [5], 25 mg/kg. Also, the figures for the ILSmax in experiment [2] and in experiment [4] were 152% and 143%, respectively. The IC50 in experiment [3] and in experiment [6] was 150 nM in each case.

Consider `CNc1cc(NS(C)(=O)=O)ccc1Nc1c2ccc(Cl)cc2nc2c(OC)cccc12`, for which the results for the OD in experiment [1] and in experiment [4] were 65 mg/kg and 45 mg/kg, respectively. The D50 in experiment [2] was determined as 20 mg/kg; in experiment [5], 13 mg/kg. For the same compound, the figures for the ILSmax in experiment [2] and in experiment [4] were 236% and 159%, respectively. Besides, the IC50 is 120 nM in experiment [3] and 143 nM in experiment [6].

Consider `COc1cc(NS(C)(=O)=O)ccc1Nc1c2ccccc2nc2c(OC)cccc12`, for which the Δlog K in experiment [7] came to 0.37.

Regarding `COc1cc(NS(C)(=O)=O)ccc1Nc1c2ccccc2nc2ccc(Cl)cc12`, in experiment [7], the Δlog K was -0.08.

`COc1cc(NS(C)(=O)=O)ccc1Nc1c2ccccc2nc2cc(Cl)ccc12` displayed a Δlog K in experiment [7] of 0.49.
